Experimental data taken from the M2OR odorant receptor database.
Residue numbers refer to the chain shown, from its start.

How the values were obtained:
Conditions in all cases: stereoisomer not certain
OR5DG A156T = tested on: T1, OR5DG A156T
T1 sequence (whole entry): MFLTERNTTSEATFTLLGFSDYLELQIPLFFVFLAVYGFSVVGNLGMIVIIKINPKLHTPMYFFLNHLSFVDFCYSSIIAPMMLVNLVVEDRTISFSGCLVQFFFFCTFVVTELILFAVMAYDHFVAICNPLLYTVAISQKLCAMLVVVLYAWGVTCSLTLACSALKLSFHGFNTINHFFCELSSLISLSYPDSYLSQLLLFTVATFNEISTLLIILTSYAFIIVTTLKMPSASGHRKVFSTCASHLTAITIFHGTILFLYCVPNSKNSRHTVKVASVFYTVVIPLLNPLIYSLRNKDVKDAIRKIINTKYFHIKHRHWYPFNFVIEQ
Procedure, shortened: (§1)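 Each receptor–molecule pair is labelled responsive or non-responsive (inactive) according to whether the original authors judged the measured signal statistically different from baseline. The data were taken from the main text and supplementary material of published papers and checked for typos and inconsistencies. Assay methods differed by source, with transient luciferase assays in mammalian cell lines being common.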

OR5DI = tested on: T2, OR5DI
T2 sequence (whole entry): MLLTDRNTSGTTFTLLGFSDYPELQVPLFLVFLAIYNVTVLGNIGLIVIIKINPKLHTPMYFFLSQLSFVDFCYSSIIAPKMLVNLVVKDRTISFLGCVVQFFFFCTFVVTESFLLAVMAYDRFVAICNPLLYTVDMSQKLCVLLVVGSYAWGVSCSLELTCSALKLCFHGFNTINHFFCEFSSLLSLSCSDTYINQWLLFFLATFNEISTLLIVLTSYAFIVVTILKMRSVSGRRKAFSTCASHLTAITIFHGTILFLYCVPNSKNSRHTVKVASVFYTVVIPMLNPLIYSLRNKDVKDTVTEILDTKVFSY
Procedure, shortened: as §1

OR5F1 (Homo sapiens) = biological target: T3, OR5F1 (Homo sapiens) (UniProt O95221)
T3 sequence (whole entry): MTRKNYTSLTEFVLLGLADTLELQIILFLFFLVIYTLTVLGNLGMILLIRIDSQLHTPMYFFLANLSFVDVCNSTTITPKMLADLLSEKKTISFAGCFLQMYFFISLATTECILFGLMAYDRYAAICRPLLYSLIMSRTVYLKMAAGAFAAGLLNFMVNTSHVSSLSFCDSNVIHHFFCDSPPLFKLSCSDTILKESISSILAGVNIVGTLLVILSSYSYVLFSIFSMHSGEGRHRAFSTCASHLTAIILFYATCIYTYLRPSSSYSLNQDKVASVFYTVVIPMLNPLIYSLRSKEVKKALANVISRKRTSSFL
Procedure, shortened: as §1

OR5F1 = tested on: T4, OR5F1
T4 sequence (whole entry): T3 sequence (whole entry) with S294N
Procedure, shortened: as §1

OR5H1 (Homo sapiens) = biological target: T5, OR5H1 (Homo sapiens) (UniProt A6NKK0)
T5 sequence (whole entry): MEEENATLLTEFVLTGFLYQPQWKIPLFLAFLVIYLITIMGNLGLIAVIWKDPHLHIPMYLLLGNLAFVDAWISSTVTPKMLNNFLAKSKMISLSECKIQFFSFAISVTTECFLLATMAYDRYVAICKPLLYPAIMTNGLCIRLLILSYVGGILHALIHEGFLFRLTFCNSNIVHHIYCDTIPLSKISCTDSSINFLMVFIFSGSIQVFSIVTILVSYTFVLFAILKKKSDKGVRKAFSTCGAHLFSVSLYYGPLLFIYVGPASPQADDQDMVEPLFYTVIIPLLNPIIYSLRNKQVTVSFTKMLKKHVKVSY
Procedure, shortened: as §1

OR5H1 F17L A30T H56Q = tested on: T6, OR5H1 F17L A30T H56Q
T6 sequence (whole entry): T5 sequence (whole entry) with F17L, A30T, H56Q
Procedure, shortened: as §1

OR5H1 T181N = tested on: T7, OR5H1 T181N
T7 sequence (whole entry): T5 sequence (whole entry) with T181N
Procedure, shortened: as §1

OR5H14 (Homo sapiens) = biological target: T8, OR5H14 (Homo sapiens) (UniProt A6NHG9)
T8 sequence (whole entry): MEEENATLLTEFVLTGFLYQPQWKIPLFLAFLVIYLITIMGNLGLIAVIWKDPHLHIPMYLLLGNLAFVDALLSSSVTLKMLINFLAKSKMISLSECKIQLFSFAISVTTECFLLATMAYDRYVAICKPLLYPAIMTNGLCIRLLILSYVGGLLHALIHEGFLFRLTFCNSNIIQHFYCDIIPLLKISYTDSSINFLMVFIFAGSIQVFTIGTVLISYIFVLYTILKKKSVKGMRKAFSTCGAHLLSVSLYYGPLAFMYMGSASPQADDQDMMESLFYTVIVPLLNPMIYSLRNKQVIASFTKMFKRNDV
Procedure, shortened: as §1

OR5H15 (Homo sapiens) = biological target: T9, OR5H15 (Homo sapiens) (UniProt A6NDH6)
T9 sequence (whole entry): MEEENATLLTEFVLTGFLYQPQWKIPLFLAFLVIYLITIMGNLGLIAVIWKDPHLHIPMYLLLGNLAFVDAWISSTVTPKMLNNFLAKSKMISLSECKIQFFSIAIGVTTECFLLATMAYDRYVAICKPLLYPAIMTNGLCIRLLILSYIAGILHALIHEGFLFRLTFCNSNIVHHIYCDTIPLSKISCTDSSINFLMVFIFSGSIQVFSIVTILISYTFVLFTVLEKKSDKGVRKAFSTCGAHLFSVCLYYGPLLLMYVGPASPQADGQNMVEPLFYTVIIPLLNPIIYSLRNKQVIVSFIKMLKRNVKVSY
Procedure, shortened: as §1

OR5G3 (Homo sapiens) = OR5G3 (Homo sapiens) (UniProt P0C626)
OR5G3 (Homo sapiens), sequence (P0C626 whole entry): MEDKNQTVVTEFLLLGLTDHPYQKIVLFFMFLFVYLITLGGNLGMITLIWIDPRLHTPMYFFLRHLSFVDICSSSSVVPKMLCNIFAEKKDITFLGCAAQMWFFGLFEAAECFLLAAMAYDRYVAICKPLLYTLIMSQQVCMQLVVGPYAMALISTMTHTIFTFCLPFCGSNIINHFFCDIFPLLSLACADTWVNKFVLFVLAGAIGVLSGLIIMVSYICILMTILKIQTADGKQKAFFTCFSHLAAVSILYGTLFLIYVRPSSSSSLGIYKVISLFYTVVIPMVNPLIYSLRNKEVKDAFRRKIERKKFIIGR
Procedure, shortened: as §1

Measured: odorant receptor agonist call;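 further: active if original authors judged signal statistically different from baseline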

CCC1OC(=O)C(O)=C1C (centres undefined)
not listed: OR5G3 (Homo sapiens)
inactive: all other assays above

CCCCCCC=CCCC=O
not listed: OR5H1 T181N | OR5G3 (Homo sapiens)
inactive: all other assays above

CCCCCC(S)C(C)CO (centres undefined)
inactive: OR5F1 (Homo sapiens) | OR5H1 (Homo sapiens) | OR5H14 (Homo sapiens) | OR5H15 (Homo sapiens)

CCC1OC(C)=C(O)C1=O (centres undefined)
not listed: OR5G3 (Homo sapiens)
inactive: all other assays above

CC1=C(O)C(=O)OC1C (centres undefined)
not listed: OR5G3 (Homo sapiens)
inactive: all other assays above

CCCCCC(=O)C(C)C(C)=O (centres undefined)
inactive: OR5F1 (Homo sapiens) | OR5H1 (Homo sapiens) | OR5H14 (Homo sapiens) | OR5H15 (Homo sapiens)

CC1=C(O)C(=O)C(C)O1 (centres undefined)
not listed: OR5G3 (Homo sapiens)
inactive: all other assays above

CCC(S)C(C)CO (centres undefined)
inactive: OR5F1 (Homo sapiens) | OR5H1 (Homo sapiens) | OR5H14 (Homo sapiens) | OR5H15 (Homo sapiens)

Cc1cnc(C)c(C)n1
not listed: OR5G3 (Homo sapiens)
inactive: all other assays above

CC(CO)CS (centres undefined)
inactive: OR5F1 (Homo sapiens) | OR5H1 (Homo sapiens) | OR5H14 (Homo sapiens) | OR5H15 (Homo sapiens)

CC(=O)c1c(C)c([N+](=O)[O-])c(C(C)(C)C)c([N+](=O)[O-])c1C
inactive: OR5F1 (Homo sapiens) | OR5G3 (Homo sapiens) | OR5H14 (Homo sapiens) | OR5H15 (Homo sapiens)

CC1=NC(C)C(C)S1 (centres undefined)
not listed: OR5G3 (Homo sapiens)
inactive: all other assays above

CC1CCCCCCCCCCCCC(=O)C1 (centres undefined)
inactive: OR5F1 (Homo sapiens) | OR5G3 (Homo sapiens) | OR5H14 (Homo sapiens) | OR5H15 (Homo sapiens)

CCCC(S)CCOC(C)=O (centres undefined)
not listed: OR5G3 (Homo sapiens)
inactive: all other assays above

CCCCC(S)C(C)CO (centres undefined)
inactive: OR5F1 (Homo sapiens) | OR5H1 (Homo sapiens) | OR5H14 (Homo sapiens) | OR5H15 (Homo sapiens)
